Results taken from ChEMBL document CHEMBL1158750, “Merosesquiterpenes from two sponges of the genus Dysidea” (2005).

What was measured:
Format in all cases: functional
Details in all cases: for CC50: read-out: LC50 (the source's name)
A549 = experiment: Cytotoxicity against human A549 cells by SRB assay
Summary of the method: (§1)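 Human tumor cell line (A-549 lung carcinoma, HT-29 colon adenocarcinoma, MDA-MB-231 mammary gland adenocarcinoma) growth and viability measured by colorimetric sulforhodamine B (SRB) staining. Parameters derived were GI50 (50% growth inhibition), TGI (total growth inhibition) and LC50 (50% cell killing).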

MDA-MB-231 = experiment: Cytotoxicity against human MDA-MB-231 cells by SRB assay; summary of the method: as §1
HT-29 = experiment: Cytotoxicity against human HT-29 cells by SRB assay; summary of the method: as §1

Compound	GI50 (A549) [µM]	GI50 (MDA-MB-231) [µM]	GI50 (HT-29) [µM]	TGI (HT-29) [µM]	CC50 (HT-29) [µM]	TGI (A549) [µM]	CC50 (A549) [µM]	TGI (MDA-MB-231) [µM]	CC50 (MDA-MB-231) [µM]
CC1(C)CCC[C@]2(C)[C@@H](Cc3cc(O)ccc3O)[C@](C)(O)CC[C@@H]12	17.4	27.7	–	–	–	–	–	–	–
C=C1CCC[C@H]2[C@](C)(Cc3cc(OC(C)=O)ccc3O)[C@@H](C)CC[C@]12C	25.5	21	–	–	–	–	–	–	–
CC(=O)Oc1ccc(O)c(C[C@H]2C(C)=CC[C@H]3C(C)(C)CCC[C@]23C)c1O	10.5	10.5	11.3	12.6	14	11	11.8	11	11.8
CC1=CC[C@H]2C(C)(C)CCC[C@]2(C)[C@H]1C[C@H]1C(=O)C=C[C@@H]1O [DYSIENONE]	12.9	15.2	13.6	14.2	15.2	13.6	14.2	16.5	17.9
